According to ChEMBL document CHEMBL1157379, “Transcriptional response of Candida parapsilosis following exposure to farnesol” (2007):
Activity calls are given as the source filed them. The calls are words filed in the database; no cut-off is given here.

Key:
[1] = test system: Candida parapsilosis; assay: Increase in GenBank accession number NP_983467.1 expression in Candida parapsilosis CLIB214 at 50 uM after 2 hrs by microarray based transcriptional profiling relative to control; format: functional
Summary of the method: (§1)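 Strain grown overnight in YPD at 30°C, diluted to A600 0.2 in YPD at 30°C; farnesol (40 mM methanol stock) added at 4 h (A600 0.8), final 50 μM; methanol-only control. Cells collected 2 h later for RNA. Labelled cDNA from 25 μg total RNA (Cy3/Cy5-dCTP) hybridized to 68-mer oligo arrays at 42°C ~16 h; six individual comparisons analysed statistically.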

[2] = test system: Candida parapsilosis; assay: Decrease in CGD gene ortholog accession number orf19.4253 expression in Candida parapsilosis CLIB214 at 50 uM after 2 hrs by microarray based transcriptional profiling relative to control; format: functional
Summary of the method: (§2)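 Cells in YPD at 30°C treated with 50 μM farnesol at 4 h, with a methanol control. RNA harvested 2 h later and kept only if 28S/18S ratio was 1.6–2.2 with no degradation. 25 μg total RNA oligo-dT primed and labeled with Cy3/Cy5-dCTP. Labeled cDNA hybridized about 16 h at 42°C to duplicate-spotted 68-mer oligo arrays. Six individual comparisons analyzed statistically.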

[3] = test system: Candida parapsilosis; assay: Decrease in ERG1 gene expression in Candida parapsilosis CLIB214 at 50 uM after 2 hrs by microarray based transcriptional profiling relative to control; format: functional
Summary of the method: (§3)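 Strain CLIB214 grown overnight in YPD at 30°C, diluted to A600 0.2 in fresh YPD at 30°C. After 4 h (A600 0.8), farnesol (40 mM methanol stock) added to 50 μM final, or an equal methanol volume as control; cells harvested 2 h later. RNA was accepted only with a 28S/18S ratio of 1.6–2.2. Cy3/Cy5-dCTP-labelled cDNA was made from 25 μg total RNA. Hybridisation was to duplicate-spotted 68-mer oligo arrays (3,849 genes) at 42°C for about 16 h. Six individual comparisons.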

[4] = test system: Candida parapsilosis; assay: Increase in CGD gene ortholog accession number orf19.779 expression in Candida parapsilosis CLIB214 at 50 uM after 2 hrs by microarray based transcriptional profiling relative to control; format: functional; summary of the method: as §3
[5] = test system: Candida parapsilosis; assay: Increase in CGD gene ortholog accession number orf19.7097 expression in Candida parapsilosis CLIB214 at 50 uM after 2 hrs by microarray based transcriptional profiling relative to control; format: functional; summary of the method: as §3
[6] = test system: Candida parapsilosis; assay: Decrease in STE23 gene expression in Candida parapsilosis CLIB214 at 50 uM after 2 hrs by microarray based transcriptional profiling relative to control; format: functional; summary of the method: as §3
[7] = test system: Candida parapsilosis; assay: Reduction in ERG1 gene expression in Candida parapsilosis CLIB214 by RT-PCR; format: functional, organism-based
Summary of the method: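 Cultures in YPD at 30°C, diluted to A600 0.2; 50 μM farnesol (final) or methanol added at 4 h, RNA harvested 2 h later. RT-PCR: 95°C hot start 1 min 30 s, then 26 cycles (95°C 40 s, 55°C 2 min, 72°C 3 min), final 72°C 5 min; each gene signal normalized to ACT1.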

[8] = test system: Candida parapsilosis; assay: Increase in ACC1 gene expression in Candida parapsilosis CLIB214 at 50 uM after 2 hrs by microarray based transcriptional profiling relative to control; format: functional; summary of the method: as §3
[9] = test system: Candida parapsilosis; assay: Decrease in CGD gene ortholog accession number orf19.1728 expression in Candida parapsilosis CLIB214 at 50 uM after 2 hrs by microarray based transcriptional profiling relative to control; format: functional; summary of the method: as §2
[10] = test system: Candida parapsilosis; assay: Increase in GenBank accession number NP_943645.1 expression in Candida parapsilosis CLIB214 at 50 uM after 2 hrs by microarray based transcriptional profiling relative to control; format: functional; summary of the method: as §1
[11] = test system: Candida parapsilosis; assay: Increase in CGD gene ortholog accession number orf19.2446 expression in Candida parapsilosis CLIB214 at 50 uM after 2 hrs by microarray based transcriptional profiling relative to control; format: functional; summary of the method: as §3
[12] = test system: Candida parapsilosis; assay: Decrease in CGD gene ortholog accession number orf19.3603 expression in Candida parapsilosis CLIB214 at 50 uM after 2 hrs by microarray based transcriptional profiling relative to control; format: functional; summary of the method: as §2
[13] = test system: Candida parapsilosis; assay: Increase in TEF1 gene expression in Candida parapsilosis CLIB214 at 50 uM after 2 hrs by microarray based transcriptional profiling relative to control; format: functional; summary of the method: as §1
[14] = test system: Candida parapsilosis; assay: Decrease in CGD gene ortholog accession number orf19.194 expression in Candida parapsilosis CLIB214 at 50 uM after 2 hrs by microarray based transcriptional profiling relative to control; format: functional; summary of the method: as §2
[15] = test system: Candida parapsilosis; assay: Effect on membrane lipid localization in ERG9 gene expression in Candida parapsilosis CLIB214 assessed as uniform staining at 50 uM after 1 hr by filipin staining; format: functional
Summary of the method: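 Cultures grown overnight in YPD at 30°C, diluted to A600 0.2, and given farnesol to 50 μM final (methanol for controls) after 4 h of growth. Cells collected 1 h later, PBS-washed, and stained 10 min at room temperature with 100 μg ml−1 filipin in water. Scored by fluorescence microscopy (excitation 360–370 nm, emission 420–460 nm) as bud-tip versus uniform sterol staining.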

[16] = test system: Candida parapsilosis; assay: Increase in NIT2 gene expression in Candida parapsilosis CLIB214 at 50 uM after 2 hrs by microarray based transcriptional profiling relative to control; format: functional; summary of the method: as §1
[17] = test system: Candida parapsilosis; assay: Increase in CGD gene ortholog accession number orf19.7353 expression in Candida parapsilosis CLIB214 at 50 uM after 2 hrs by microarray based transcriptional profiling relative to control; format: functional; summary of the method: as §3
[18] = test system: Candida parapsilosis; assay: Decrease in SOL1 gene expression in Candida parapsilosis CLIB214 at 50 uM after 2 hrs by microarray based transcriptional profiling relative to control; format: functional; summary of the method: as §3
[19] = test system: Candida parapsilosis; assay: Increase in CGD gene ortholog accession number orf19.3617 expression in Candida parapsilosis CLIB214 at 50 uM after 2 hrs by microarray based transcriptional profiling relative to control; format: functional; summary of the method: as §3
[20] = test system: Candida parapsilosis; assay: Antifungal activity against Candida parapsilosis CLIB214 assessed as growth inhibition at 50 uM added after 2 hrs of bacterial growth measured after 4 hrs; format: functional; details: Lodderomyces parapsilosis
Summary of the method: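 Overnight YPD culture at 30°C diluted to A600 0.2 in YPD. Farnesol added to 50 μM final at 2, 4, 6 or 8 h of growth (A600 about 0.8 at 4 h, 2.3 at 6 h, 6 at 8 h). Growth compared with methanol controls by A600 or cell counts.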

[21] = test system: Candida parapsilosis; assay: Increase in CGD gene ortholog accession number orf19.5963 expression in Candida parapsilosis CLIB214 at 50 uM after 2 hrs by microarray based transcriptional profiling relative to control; format: functional; summary of the method: as §3
[22] = test system: Candida parapsilosis; assay: Cell cycle arrest in Candida parapsilosis CLIB214 assessed as accumulation at G2/M phase at 50 uM added 4 hrs after […] growth; format: functional, organism-based
Summary of the method: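 YPD culture diluted to A600 0.2 at 30°C. Farnesol added to 50 μM after 4 h. Budding cells scored by microscopy: unbudded as G1, small budded as S, large budded as G2/M. Compared with methanol controls.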

[23] = test system: Candida parapsilosis; assay: Increase in DOT5 gene expression in Candida parapsilosis CLIB214 at 50 uM after 2 hrs by microarray based transcriptional profiling relative to control; format: functional; summary of the method: as §1
[24] = test system: Candida parapsilosis; assay: Decrease in CGD gene ortholog accession number orf19.4947 expression in Candida parapsilosis CLIB214 at 50 uM after 2 hrs by microarray based transcriptional profiling relative to control; format: functional; summary of the method: as §2

CC(C)=CCC/C(C)=C/CC/C(C)=C/CO [FARNESOL]
fold change (FC) [1]: 3.16 | fold change (FC) [2]: 1.63 | fold change (FC) [3]: 2.24 | fold change (FC) [4]: 1.72 | fold change (FC) [5]: 1.86 | fold change (FC) [6]: 2.13 | Activity [7]: Active | fold change (FC) [8]: 1.59 | fold change (FC) [9]: 1.59 | fold change (FC) [10]: 2.05 | fold change (FC) [11]: 1.59 | fold change (FC) [12]: 1.92 | fold change (FC) [13]: 1.61 | fold change (FC) [14]: 1.84 | Activity [15]: 82% | fold change (FC) [16]: 1.86 | fold change (FC) [17]: 2.14 | fold change (FC) [18]: 1.54 | fold change (FC) [19]: 1.55 | inhibition at 50 µM [20]: 71% | fold change (FC) [21]: 1.68 | Activity [22]: Active | fold change (FC) [23]: 1.5 | fold change (FC) [24]: 1.58
